Activity calls are given as the source filed them. No cut-off for these calls is given here.
Tests used:
[1] = Antiviral activity against Hepatitis B virus subtype adw2 infected in human HuH7 cells assessed as reduction in HBx level at 5 ug/ml after 2 days by immunoblot method relative to control; type: functional
Procedure, shortened: (§1)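 Huh7 cells were transfected with pHBV1.2 (1.2-fold HBV adw2 genome) for 2 days, then exposed to 2.5, 5 or 10 μg/mL for another 2 days. Whole-cell protein was extracted with protease inhibitors. SHBs, HBcAg and HBx were detected by immunoblot, with α-tubulin for comparison.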

[2] = Antiviral activity against Hepatitis B virus subtype adw2 infected in human HuH7 cells assessed as reduction in HBx level at 10 ug/ml after 2 days by immunoblot method relative to control; type: functional; procedure, shortened: as §1
[3] = Decrease in NF-kB (unknown origin) promoter activity expressed in human HuH7 cells cotransfected with pHBV1.2 at 10 ug/ml after 24 hrs by luciferase reporter gene assay; type: cell-based
Procedure, shortened: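 Huh7 cells were seeded for 24 h, then cotransfected with pHBV1.2, pRLSV40 and pAP1-Luc or pNF-κB-Luc responsive-element reporter for 24 h. Cells were treated at 10 μg/mL for 24 h and lysates were assayed for luciferase. Mean ± SD, n = 3, compared with untreated cells.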

[4] = Effect on ISRE (unknown origin) promoter activity expressed in human HuH7 cells cotransfected with pHBV1.2 at 10 ug/ml after 24 hrs by luciferase reporter gene assay; type: cell-based
Procedure, shortened: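 Huh7 seeded in 24-well plates for 24 h. They were cotransfected with pHBV1.2 plus a luciferase reporter carrying the AP-2 (pAP2-Luc) or ISRE (pISRE-Luc) element, at 1 μg/well, and pRLSV40, in serum-free DMEM for 24 h. After a PBS wash, cells were placed in DMEM with 2% FBS and treated with 10 μg/mL. Luciferase was read from lysates; mean ± SD, n = 3.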

[5] = test system: Huh-7; assay: Decrease in NF-kB p65 protein expression in human HuH7 cells transfected with pHBV1.2 at 2.5 ug/ml after 2 days by immunoblot method relative to control; type: functional
Procedure, shortened: (§2)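 Huh7 cells were transfected with pHBV1.2 for 2 days, then treated at 2.5, 5 or 10 μg/mL for another 2 days. Whole-cell protein was extracted with protease inhibitors. NF-κB p65/p50, phospho-p65, IKKα/β and IκBα/phospho-IκBα were detected by immunoblot. Blots are representative of three experiments.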

[6] = test system: Huh-7; assay: Decrease in NF-kB p50 protein expression in human HuH7 cells transfected with pHBV1.2 at 5 ug/ml after 2 days by immunoblot method relative to control; type: functional; procedure, shortened: as §2
[7] = test system: Huh-7; assay: Effect on IKKalpha protein expression in human HuH7 cells transfected with pHBV1.2 at 2.5 ug/ml after 2 days by immunoblot method relative to control; type: functional
Procedure, shortened: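 HBV adw2 genome plasmid pHBV1.2 transfected into Huh7 for 2 days, then 2.5, 5 or 10 μg/mL for another 2 days. Whole-cell protein extracted with protease inhibitors, then SDS-PAGE immunoblot for NF-κB and MAPK pathway proteins. Blots are representative of three sets of experiments.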

[8] = test system: Huh-7; assay: Decrease in IKKalpha protein expression in human HuH7 cells transfected with pHBV1.2 at 5 ug/ml after 2 days by immunoblot method relative to control; type: functional; procedure, shortened: as §2
[9] = test system: Huh-7; assay: Decrease in IKKbeta protein expression in human HuH7 cells transfected with pHBV1.2 at 10 ug/ml after 2 days by immunoblot method relative to control; type: functional; procedure, shortened: as §2
[10] = target: Transcription factor p65 (Homo sapiens) (UniProt Q04206); assay: Decrease in NF-kB p65 phosphorylation in human HuH7 cells transfected with pHBV1.2 at 2.5 ug/ml after 2 days by immunoblot method relative to control; type: cell-based; procedure, shortened: as §2
Sequence of Transcription factor p65 (Homo sapiens) (Q04206 whole entry): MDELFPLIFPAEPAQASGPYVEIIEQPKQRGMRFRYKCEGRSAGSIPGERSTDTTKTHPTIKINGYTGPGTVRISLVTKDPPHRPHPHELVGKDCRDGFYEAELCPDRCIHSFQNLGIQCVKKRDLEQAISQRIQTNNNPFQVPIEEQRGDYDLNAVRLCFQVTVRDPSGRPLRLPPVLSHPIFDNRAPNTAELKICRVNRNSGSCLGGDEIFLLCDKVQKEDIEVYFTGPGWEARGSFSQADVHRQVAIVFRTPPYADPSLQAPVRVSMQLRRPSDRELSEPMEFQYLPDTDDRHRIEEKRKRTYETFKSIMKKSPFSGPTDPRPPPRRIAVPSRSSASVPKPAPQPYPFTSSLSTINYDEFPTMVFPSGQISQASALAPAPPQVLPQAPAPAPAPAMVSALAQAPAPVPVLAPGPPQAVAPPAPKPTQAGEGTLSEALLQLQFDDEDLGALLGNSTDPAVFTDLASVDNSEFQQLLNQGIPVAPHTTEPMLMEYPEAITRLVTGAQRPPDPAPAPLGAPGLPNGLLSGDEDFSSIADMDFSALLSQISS

[11] = target: Transcription factor p65 (Homo sapiens) (UniProt Q04206); assay: Decrease in NF-kB p65 phosphorylation in human HuH7 cells transfected with pHBV1.2 at 10 ug/ml after 2 days by immunoblot method relative to control; type: cell-based; procedure, shortened: as §2
[12] = target: T1, NF-kappa-B inhibitor alpha (Homo sapiens) (UniProt P25963); assay: Decrease in IKBalpha phosphorylation in human HuH7 cells transfected with pHBV1.2 at 5 ug/ml after 2 days by immunoblot method relative to control; type: cell-based; procedure, shortened: as §2
T1 sequence (whole entry): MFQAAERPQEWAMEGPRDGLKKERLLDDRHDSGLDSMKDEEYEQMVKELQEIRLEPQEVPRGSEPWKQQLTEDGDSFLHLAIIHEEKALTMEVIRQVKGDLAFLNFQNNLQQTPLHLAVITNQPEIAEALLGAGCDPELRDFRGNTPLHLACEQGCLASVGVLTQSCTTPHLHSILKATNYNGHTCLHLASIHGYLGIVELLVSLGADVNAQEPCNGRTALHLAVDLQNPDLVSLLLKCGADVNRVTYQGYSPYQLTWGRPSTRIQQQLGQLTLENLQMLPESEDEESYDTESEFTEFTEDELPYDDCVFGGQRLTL

[13] = test system: Huh-7; assay: Decrease in IKBalpha protein expression in human HuH7 cells transfected with pHBV1.2 at 5 ug/ml after 2 days by immunoblot method relative to control; type: functional; procedure, shortened: as §2
[14] = test system: Hepatitis B virus subtype adw2; assay: Antiviral activity against Hepatitis B virus subtype adw2 infected in human HuH7 cells cotransfected with pCMV-p65 assessed as inhibition of viral DNA replication at 10 ug/ml after 2 days by RT-PCR method; type: functional, cell-based
Procedure, shortened: (§3)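 Huh7 cells were cotransfected with pHBV1.2 and, where stated, 0.5 or 2.5 μg pCMV-p65 (or empty vector) for 2 days, then treated at 10 μg/mL for 2 days. In separate wells, HBV-expressing cells received 10 μg/mL with or without anisomycin (10 μM) for 2 days. Secreted viral particles were kit-isolated and HBV DNA was measured by real-time PCR, n = 3.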

[15] = test system: Hepatitis B virus subtype adw2; assay: Antiviral activity against Hepatitis B virus subtype adw2 infected in human HuH7 cells assessed as inhibition of viral DNA replication at 10 ug/ml cotreated with MAPK activator anisomycin after 2 days by RT-PCR method; type: functional, cell-based; procedure, shortened: as §3
[16] = test system: Huh-7; assay: Decrease in ERK1/2 protein expression in human HuH7 cells transfected with pHBV1.2 at 2.5 to 10 ug/ml after 2 days by immunoblot method
[17] = test system: Huh-7; assay: Decrease in SAPK/JNK protein expression in human HuH7 cells transfected with pHBV1.2 at 2.5 to 10 ug/ml after 2 days by immunoblot method

With `C=C1C[C@@]23CC[C@H]4[C@@](C)(CCC[C@@]4(C)NC(=O)NCCCC)[C@@H]2CC[C@]1(O)C3` the “fold change (FC)” value [1] was 0.87, the “fold change (FC)” value [2] was 0.15 and the Activity [3] was “Active”. The Activity [4] was “inactive”, the “fold change (FC)” value [5] was 0.89 and the “fold change (FC)” value [6] was 0.97. For the same molecule, the “fold change (FC)” value [7] was 1.1, the “fold change (FC)” value [8] was 1.01 and the “fold change (FC)” value [9] was 0.33. For the same molecule, the fold change (FC) [10] was 0.95, the fold change (FC) [11] was 0.23 and the fold change (FC) [12] was 0.94. For the same molecule, the “fold change (FC)” value [13] was 0.94, the inhibition [14] was “inactive” and the inhibition [15] was “inactive”. For the same molecule, the Activity [16] was “Active” and the Activity [17] was “Active”.

From ChEMBL document CHEMBL3997773, “Synthesis of C-4-Substituted Steviol Derivatives and Their Inhibitory Effects against Hepatitis B Virus” (J Nat Prod, 2016)
